For data set [1], the system named is Staphylococcus aureus. The data set can be described thus: Bactericidal activity against Methicillin-resistant Staphylococcus aureus ATCC 33591 assessed as inhibition of bacterial growth measured after 48 hrs by agar plate method. The class given is functional. In short, it runs like this:
(§1)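 MBC: aliquots from microdilution wells without colour change subcultured on drug-free Mueller Hinton agar, 48 h at 37 °C aerobically. MBC is the lowest concentration with no visible growth. Triplicate.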

Data set [2] has as its system Klebsiella pneumoniae. To be noted: RBRJ019, dose 50.0 µM, time 48.0 hrs.
The test system of data set [3] is Enterococcus faecalis. The data set can be described thus: Antibacterial activity against Enterococcus faecalis MTCC 439 assessed as inhibition of bacterial growth at 50 uM measured after 48 hrs by agar well diffusion method. Conditions: read-out: IZ. The class given is functional.
Data set [4] has as its system Klebsiella pneumoniae. Nature of the data set: Antibacterial activity against Klebsiella pneumoniae MTCC 109 assessed as inhibition of bacterial growth at 50 uM measured after 48 hrs by agar well diffusion method. To be noted: read-out: IZ. The class given is functional. (In general: A growth-free zone around the sample is the usual read-out of agar diffusion tests.)

The test system of data set [5] is Escherichia coli. Nature of the data set: Antibacterial activity against Escherichia coli MTCC 119 assessed as inhibition of bacterial growth at 50 uM measured after 48 hrs by agar well diffusion method. The class given is functional. To be noted: read-out: IZ.
Data set [6] deals with Staphylococcus aureus. The data set can be described thus: Antibacterial activity against Methicillin-resistant Staphylococcus aureus ATCC 33591 assessed as inhibition of bacterial growth at 50 uM measured after 48 hrs by agar well diffusion method. To be noted: read-out: IZ. The class given is functional. In short, it runs like this: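 Agar well diffusion on Mueller Hinton agar seeded with bacteria at 0.5 McFarland. […] Incubated 48 h at 37 °C aerobically; zone of inhibition diameter (mm) measured. Triplicate.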

The test system of data set [7] is Klebsiella pneumoniae. To be noted: RBRJ024, dose 50.0 µM, time 48.0 hrs.
Data set [8] relates to Staphylococcus epidermidis. Nature of the data set: Antibacterial activity against Staphylococcus epidermidis MTCC 435 assessed as inhibition of bacterial growth at 50 uM measured after 48 hrs by agar well diffusion method. The class given is functional. To be noted: read-out: IZ.
A further data set concerns Pseudomonas aeruginosa. Nature of the data set: Antibacterial activity against Pseudomonas aeruginosa MTCC 424 assessed as inhibition of bacterial growth at 50 uM measured after 48 hrs by agar well diffusion method. The class given is functional. Conditions: read-out: IZ.
In data set [9] the test system is Staphylococcus aureus. The data set can be described thus: Antibacterial activity against Methicillin-resistant Staphylococcus aureus ATCC 33591 assessed as inhibition of bacterial growth measured after 48 hrs by broth microdilution method. In kind it is functional. On the technique in general: Broth dilution looks for growth in wells or tubes with falling amounts of substance.

The subject of data set [10] is Staphylococcus epidermidis. Nature of the data set: Bactericidal activity against Staphylococcus epidermidis MTCC 435 assessed as inhibition of bacterial growth measured after 48 hrs by agar plate method. In kind it is functional. In short, it runs like this:
(§2)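 MBC: 10 μL from wells showing no INT colour change after broth microdilution subcultured on drug-free Mueller Hinton agar, 48 h at 37 °C aerobically; lowest concentration with no visible growth taken as MBC (μM). Triplicate.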

In data set [11] the test system is Staphylococcus aureus. The data set can be described thus: Antibacterial activity against clinically isolated Staphylococcus aureus RBRJ010 assessed as inhibition of bacterial growth measured after 48 hrs by broth microdilution method. The class given is functional.
For data set [12], the system named is Staphylococcus aureus. Nature of the data set: Antibacterial activity against Staphylococcus aureus MTCC 740 assessed as inhibition of bacterial growth at 50 uM measured after 48 hrs by agar well diffusion method. In kind it is functional. Conditions: read-out: IZ.
The subject of data set [13] is Staphylococcus epidermidis. The data set can be described thus: Antibacterial activity against Staphylococcus epidermidis MTCC 435 assessed as inhibition of bacterial growth measured after 48 hrs by broth microdilution method. In kind it is functional.
The test system of data set [14] is Enterococcus faecalis. Nature of the data set: Antibacterial activity against clinically isolated Enterococcus faecalis RBRJ015 assessed as inhibition of bacterial growth at 50 uM measured after 48 hrs by agar well diffusion method. In kind it is functional. Conditions: read-out: IZ.
Data set [15] has as its system Staphylococcus aureus. The data set can be described thus: Bactericidal activity against clinically isolated Methicillin-resistant Staphylococcus aureus assessed as inhibition of bacterial growth measured after 48 hrs by agar plate method. In kind it is functional.
In data set [16] the test system is Klebsiella pneumoniae. The data set can be described thus: Antibacterial activity against clinically isolated Klebsiella pneumoniae RBRJ024 assessed as inhibition of bacterial growth at 50 uM measured after 48 hrs by agar well diffusion method. In kind it is functional. Conditions: read-out: IZ.
In data set [17] the test system is Staphylococcus aureus. Nature of the data set: Antibacterial activity against Staphylococcus aureus MTCC 740 assessed as inhibition of bacterial growth measured after 48 hrs by broth microdilution method. The class given is functional.
Another data set concerns Enterobacter cloacae. Nature of the data set: Antibacterial activity against clinically isolated Enterobacter cloacae RBRJ017 assessed as inhibition of bacterial growth at 50 uM measured after 48 hrs by agar well diffusion method. In kind it is functional. To be noted: read-out: IZ.
The next data set relates to Acinetobacter baumannii. Nature of the data set: Antibacterial activity against clinically isolated Acinetobacter baumannii RBRJ027 assessed as inhibition of bacterial growth at 50 uM measured after 48 hrs by agar well diffusion method. In kind it is functional. To be noted: read-out: IZ.
In data set [18] the test system is Escherichia coli. The data set can be described thus: Antibacterial activity against clinically isolated Escherichia coli RBRJ013 assessed as inhibition of bacterial growth at 50 uM measured after 48 hrs by agar well diffusion method. In kind it is functional. To be noted: read-out: IZ.
In data set [19] the test system is Staphylococcus aureus. Nature of the data set: Antibacterial activity against clinically isolated Methicillin-resistant Staphylococcus aureus assessed as inhibition of bacterial growth at 50 uM measured after 48 hrs by agar well diffusion method. In kind it is functional. Conditions: read-out: IZ.
The test system of data set [20] is Staphylococcus aureus. The data set can be described thus: Bactericidal activity against Staphylococcus aureus MTCC 740 assessed as inhibition of bacterial growth measured after 48 hrs by agar plate method. The class given is functional. In short, it runs like this:
as §1

Data set [21] has as its system Staphylococcus aureus. Nature of the data set: Antibacterial activity against clinically isolated Methicillin-resistant Staphylococcus aureus assessed as inhibition of bacterial growth measured after 48 hrs by broth microdilution method. The class given is functional.
Data set [22] has as its system Escherichia coli. Nature of the data set: Antibacterial activity against clinically isolated Escherichia coli RBRJ005 assessed as inhibition of bacterial growth at 50 uM measured after 48 hrs by agar well diffusion method. The class given is functional. Conditions: read-out: IZ.
The nature of data set [23]: Cytotoxicity against mouse L929 cells assessed as reduction in cell viability measured after 72 hrs by MTT assay. In kind it is toxicity, cell-based. In short, it runs like this:
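L929 cells (ATCC) grown in DMEM with 10% FBS and penicillin/streptomycin at 37 °C, 5% CO2; seeded at 5 × 10^3 cells per well and exposed to serial dilutions for 72 h, paclitaxel as positive control. MTT (5 mg mL−1), formazan dissolved in DMSO, absorbance at 490 nm; viability relative to control after blank subtraction; IC50 in μM.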

In data set [24] the test system is Staphylococcus aureus. Nature of the data set: Antibacterial activity against clinically isolated Staphylococcus aureus RBRJ010 assessed as inhibition of bacterial growth at 50 uM measured after 48 hrs by agar well diffusion method. In kind it is functional. Conditions: read-out: IZ.
Data set [25] deals with Staphylococcus aureus. The data set can be described thus: Bactericidal activity against clinically isolated Staphylococcus aureus RBRJ010 assessed as inhibition of bacterial growth measured after 48 hrs by agar plate method. The class given is functional. In short, it runs like this:
as §2

A short description of data set [26]: Selectivity index, ratio of IC50 for cytotoxicity against mouse L929 cells to MIC for antibacterial activity against clinically isolated Methicillin-resistant Staphylococcus aureus. The class given is toxicity, cell-based. To be noted: read-out: Selectivity Index.
Data set [27] deals with Klebsiella pneumoniae. The data set can be described thus: Antibacterial activity against clinically isolated Klebsiella pneumoniae RBRJ019 assessed as inhibition of bacterial growth at 50 uM measured after 48 hrs by agar well diffusion method. In kind it is functional. Conditions: read-out: IZ.

Molecules are shown by their SMILES. Converted amounts (≈) assume the structure as drawn. The source made the active and inactive calls. The rule behind the calls is not given here.

In the case of `O=C(O)c1cn(C2CC2)c2cc(N3CCNCC3)c(F)cc2c1=O` [CIPROFLOXACIN], the MBC with Staphylococcus aureus [1] was 3.9 µM (≈ 1.29 µg/mL). The IZ entry in the data set on Klebsiella pneumoniae [2] and with Klebsiella pneumoniae [7] was “inactive” in each case. For the same molecule, the zone of inhibition at 50 µM in the data set with Enterococcus faecalis [3] amounted to 15.9 mm; in the data set with Klebsiella pneumoniae [4], 14.5 mm; with Escherichia coli [5] it was 11.2 mm; in the data set on Staphylococcus aureus [6], 24.5 mm; in [8], 17.4 mm; with Pseudomonas aeruginosa it was 24.2 mm. The MIC in the data set on Staphylococcus aureus [9] is 1.9 µM (≈ 0.63 µg/mL).
As for `Cc1ccc(C(C)C)c(OCc2cn(CCCN3C(=O)C(=O)c4cc(C)ccc43)nn2)c1`, the MBC turned out to be 31.2 µM (≈ 13.5 µg/mL) in data set [10]; 7.8 µM (≈ 3.37 µg/mL) in the data set with Staphylococcus aureus [1]; 7.8 µM (≈ 3.37 µg/mL) in the data set with Staphylococcus aureus [15]; 7.8 µM (≈ 3.37 µg/mL) in the data set on Staphylococcus aureus [20]; 15.6 µM (≈ 6.75 µg/mL) in the data set on Staphylococcus aureus [25]. The MIC was determined as 7.8 µM (≈ 3.37 µg/mL) in the data set with Staphylococcus aureus [11]; 15.6 µM (≈ 6.75 µg/mL) in data set [13]; 3.9 µM (≈ 1.69 µg/mL) with Staphylococcus aureus [17]; 3.9 µM (≈ 1.69 µg/mL) with Staphylococcus aureus [9]; 3.9 µM (≈ 1.69 µg/mL) in the data set with Staphylococcus aureus [21]. Besides, the zone of inhibition at 50 µM in the data set on Enterococcus faecalis [3] worked out at 13.3 mm; in the data set on Staphylococcus aureus [12], 26.1 mm; in the data set with Klebsiella pneumoniae [4], 19.2 mm; in the data set on Escherichia coli [5], 16.5 mm; in the data set with Enterococcus faecalis [14] it was 13.4 mm; with Staphylococcus aureus [6], 24.1 mm. Besides, the zone of inhibition at 50 µM amounted to 17.2 mm in the data set with Klebsiella pneumoniae [16]; 15.4 mm with Enterobacter cloacae; 13.1 mm in the data set on Acinetobacter baumannii; 17.6 mm with Escherichia coli [18]; 26.7 mm with Staphylococcus aureus [19]; 22.2 mm in [8]. For the same molecule, the zone of inhibition at 50 µM with Pseudomonas aeruginosa was 19.5 mm; with Escherichia coli [22], 18.2 mm; with Staphylococcus aureus [24], 24.6 mm; in the data set with Klebsiella pneumoniae [27], 18.5 mm. In addition, the IC50 at 72 h in data set [23] amounted to 125 µM. The selectivity ratio in data set [26] was 32.

The MBC is the lowest tested concentration that kills the bacteria rather than only halting them. A word on the MIC: it is the lowest concentration that inhibits growth of the organism. By IC50 is commonly meant the concentration that inhibits the measured activity by half.

The record behind these values is ChEMBL document CHEMBL5357047, “The development of thymol-isatin hybrids as broad-spectrum antibacterial agents with potent anti-MRSA activity” (RSC Med Chem, 2024).
